Measured values as given in ChEMBL document CHEMBL1255219, “Discovery of a β-d-2'-deoxy-2'-α-fluoro-2'-β-C-methyluridine nucleotide prodrug (PSI-7977) for the treatment of hepatitis C virus” (J Med Chem, 2010).

What was measured:
Rattus norvegicus [1] = assay: AUC (0 to infinity) in rat liver assessed as 2'-F-2'-C-Methyluridine-5''-TP level at 50 mg/kg, po; assay type: ADME, organism-based; set-up: time infinity, dose 50 mg/kg, route oral; settings: in vivo
In short: (§1)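 Rats given a single oral gavage dose of 50 mg/kg in 0.5% carboxymethylcellulose sodium, 5 mL/kg. Livers taken at 0.5, 1, 2, 4, 6 and 12 h after CO2 sacrifice and ice-cold saline perfusion, then snap-frozen. Homogenized in 3 volumes of cold 70% methanol with 20 mM EDTA/EGTA. Triphosphate measured by LC/MS/MS (ESI, MRM negative mode), noncompartmental analysis.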

Rattus norvegicus [2] = assay: Cmax in rat liver assessed as 2'-F-2'-C-Methyluridine-5''-TP level at 50 mg/kg, po; assay type: ADME, organism-based; set-up: dose 50 mg/kg, route oral; settings: in vivo; in short: as §1
[3] = Half life in human liver S9 fraction at 100 uM; assay type: ADME, subcellular
In short: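 Compound at 100 μM in 50 mM K2HPO4 pH 7.4 with 5 mM MgCl2. Started with 4 mg/mL human liver S9 at 37 °C. Samples at 0–24 h quenched with acetonitrile. Parent remaining measured by LC/MS/MS peak area relative to 0 h, and half-life calculated.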

[4] = Half life in simulated intestinal fluid of pH 7.5 at 50 ug/mL; assay type: physicochemical
In short: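 Compound at 50 μg/mL in simulated gastric fluid (pH 1.2) or simulated intestinal fluid (pH 7.5), 37 °C, 20 h. Injected by reverse-phase HPLC every 2 h, peak area at 260 nm.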

Hepatitis C virus [5] = assay: Antiviral activity against HCV infected in human clone A cells assessed as inhibition of cellular rRNA replication at 50 uM; assay type: functional, Hepacivirus hominis
Homo sapiens = species: Homo sapiens; assay: Half life in human plasma at 100 uM
[6] = Half life in simulated gastric fluid at pH 1.2 at 50 ug/mL; assay type: physicochemical
In short: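 Compound at 50 μg/mL in simulated gastric fluid (pH 1.2) or simulated intestinal fluid (pH 7.5), 37 °C, 20 h. Injected by reverse-phase HPLC every 2 h, peak area at 260 nm. Percent parent remaining relative to 0 h, giving half-life.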

Rattus norvegicus [7] = assay: AUC (0 to t) in rat liver assessed as 2'-F-2'-C-Methyluridine-5''-TP level at 50 mg/kg, po; assay type: ADME, organism-based; set-up: dose 50 mg/kg, route oral; settings: in vivo; in short: as §1
Rattus norvegicus [8] = assay: Tmax in rat liver assessed as 2'-F-2'-C-Methyluridine-5''-TP level at 50 mg/kg, po; assay type: ADME, organism-based; set-up: dose 50 mg/kg, route oral; settings: in vivo; in short: as §1
Hepatitis C virus [9] = assay: Antiviral activity against HCV infected in human clone A cells; assay type: functional, Hepacivirus hominis; settings: Hepatitis C virus
In short: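 Clone A replicon cells seeded at 1500 cells/well. Compounds serially diluted in G418-free culture medium and added, then incubated 4 days at 37 °C in 5% CO2. HCV RNA quantified by real-time RT-PCR as ΔCt relative to the mean no-drug control.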

Row | Compound | AUC (Rattus norvegicus [1]) | Cmax (Rattus norvegicus [2]) | half-life at 100 µM [3] | half-life at 50 ug/mL [4] | inhibition at 50 µM (Hepatitis C virus [5]) | half-life at 100 µM (Homo sapiens) | half-life at 50 ug/mL [6] | AUC (Rattus norvegicus [7]) | Tmax (Rattus norvegicus [8]) | EC90 (Hepatitis C virus [9])
1 | CC(C)OC(=O)[C@H](C)NP(=O)(OC[C@H]1O[C@@H](n2ccc(=O)[nH]c2=O)[C@](C)(F)[C@@H]1O)Oc1ccc(Cl)cc1 (stereo not given in full) | 8468 ng·h/g | 339 ng/g | 0.35 h | > 20 h | 0% | > 24 h | > 20 h | 5143 ng·h/g | 1 h | 420 nM
2 | C[C@H](NP(=O)(OC[C@H]1O[C@@H](n2ccc(=O)[nH]c2=O)[C@](C)(F)[C@@H]1O)Oc1ccccc1)C(=O)OC1CCCCC1 (stereo not given in full) | 8831 ng·h/g | 557 ng/g | 1.4 h | > 20 h | 61% | > 24 h | 17 h | 6487 ng·h/g | 2 h | 250 nM
3 | CCOC(=O)[C@H](C)NP(=O)(OC[C@H]1O[C@@H](n2ccc(=O)[nH]c2=O)[C@](C)(F)[C@@H]1O)Oc1ccc(F)cc1 (stereo not given in full) | 5423 ng·h/g | 291 ng/g | 0.23 h | > 20 h | 55.3% | > 8 h | 17 h | 4191 ng·h/g | 4 h | 760 nM
4 | CC(C)OC(=O)[C@H](C)NP(=O)(OC[C@H]1O[C@@H](n2ccc(=O)[nH]c2=O)[C@](C)(F)[C@@H]1O)Oc1ccc(F)cc1 (stereo not given in full) | 7375 ng·h/g | 519 ng/g | 0.42 h | > 20 h | 0% | > 24 h | > 20 h | 6140 ng·h/g | 6 h | 770 nM
